≈ marks a conversion by molar mass, not a printed value.
Tests used:
Format in all cases: functional
Pseudomonas aeruginosa = test: Antimicrobial activity against Pseudomonas aeruginosa after 24 hrs by broth microdilution method
Procedure, shortened: (§1)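 Broth microdilution. Bacteria were grown on Mueller-Hinton agar and diluted in Mueller-Hinton broth. Compounds were made as 1000 µg/mL stocks in 50% DMSO/H₂O and added to wells as two-fold dilutions starting at 500 µg/mL, then inoculated. Sealed plates were incubated at 37 °C for 24 h in a humid chamber. MIC was the lowest concentration with no visible turbidity.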

Klebsiella aerogenes = test: Antimicrobial activity against Enterobacter aerogenes after 24 hrs by broth microdilution method; procedure, shortened: as §1
Staphylococcus aureus = test: Antimicrobial activity against Staphylococcus aureus after 24 hrs by broth microdilution method; procedure, shortened: as §1
Enterococcus faecalis = test: Antimicrobial activity against Enterococcus faecalis after 24 hrs by broth microdilution method; procedure, shortened: as §1
Priestia megaterium = test: Antimicrobial activity against Bacillus megaterium after 24 hrs by broth microdilution method; procedure, shortened: as §1
Candida albicans = test: Antimicrobial activity against Candida albicans after 48 hrs by broth microdilution method
Procedure, shortened: (§2)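 Fungi were grown on Sabouraud dextrose agar. Inocula were prepared in Sabouraud liquid medium at 37 °C for 12 h, then diluted in RPMI-1640 with L-glutamine, MOPS-buffered at pH 7. Compounds were made as 1000 µg/mL stocks in 50% DMSO/H₂O and tested as two-fold dilutions from 500 µg/mL. Sealed plates were incubated at 37 °C for 48 h in a humid chamber. MIC was the lowest concentration without visible turbidity.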

Candida parapsilosis = test: Antimicrobial activity against Candida parapsilosis after 48 hrs by broth microdilution method; conditions: Lodderomyces parapsilosis; procedure, shortened: as §2
Aspergillus flavus = test: Antimicrobial activity against Aspergillus flavus after 48 hrs by broth microdilution method; procedure, shortened: as §2
Nannizzia gypsea = test: Antimicrobial activity against Microsporum gypseum after 48 hrs by broth microdilution method; procedure, shortened: as §2
Escherichia coli = test: Antimicrobial activity against Escherichia coli after 24 hrs by broth microdilution method; procedure, shortened: as §1

Compound | MIC (Pseudomonas aeruginosa) | MIC (Klebsiella aerogenes) | MIC (Staphylococcus aureus) | MIC (Enterococcus faecalis) | MIC (Priestia megaterium) | MIC (Candida albicans) | MIC (Candida parapsilosis) | MIC (Aspergillus flavus) | MIC (Nannizzia gypsea) | MIC (Escherichia coli)
Cc1ccc2[nH]cc(-c3nc4sc5cc(F)ccc5n4c3Nc3ccc(F)cc3)c2c1 | 16.2 µg/mL (≈ 37.6 µM) | 14.6 µg/mL (≈ 34 µM) | 10.1 µg/mL (≈ 23.5 µM) | 9.17 µg/mL (≈ 21.3 µM) | 22.1 µg/mL (≈ 51.5 µM) | 14.6 µg/mL (≈ 34 µM) | 16.5 µg/mL (≈ 38.3 µM) | 14.6 µg/mL (≈ 33.8 µM) | 10.5 µg/mL (≈ 24.5 µM) | 14.5 µg/mL (≈ 33.7 µM)
COc1ccc2c(c1)sc1nc(-c3c[nH]c4ccc(Br)cc34)c(Nc3ccc(F)cc3)n12 | 9.69 µg/mL (≈ 19.1 µM) | 8.13 µg/mL (≈ 16 µM) | 7.33 µg/mL (≈ 14.4 µM) | 10.6 µg/mL (≈ 20.8 µM) | 13.2 µg/mL (≈ 26.1 µM) | 4.12 µg/mL (≈ 8.12 µM) | 5.63 µg/mL (≈ 11.1 µM) | 3.21 µg/mL (≈ 6.33 µM) | 4.14 µg/mL (≈ 8.16 µM) | 8.12 µg/mL (≈ 16 µM)
Cc1ccc(-c2cnc(-c3ccc4nc(-c5cnc6ccc(Br)cc6c5)c(Nc5ccc(F)cc5)n4c3)[nH]2)cc1 | 2.89 µg/mL (≈ 4.9 µM) | 2.78 µg/mL (≈ 4.72 µM) | 1.95 µg/mL (≈ 3.31 µM) | 2.26 µg/mL (≈ 3.83 µM) | 5.14 µg/mL (≈ 8.72 µM) | 13.1 µg/mL (≈ 22.3 µM) | 12.6 µg/mL (≈ 21.3 µM) | 12.6 µg/mL (≈ 21.4 µM) | 11.5 µg/mL (≈ 19.5 µM) | 3.42 µg/mL (≈ 5.8 µM)
O=[N+]([O-])c1ccc2nc(-c3ccc4nc(-c5cnc6ccc(Br)cc6c5)c(Nc5ccc(F)cc5)n4c3)[nH]c2c1 | 2.32 µg/mL (≈ 3.9 µM) | 3.15 µg/mL (≈ 5.3 µM) | 2.12 µg/mL (≈ 3.57 µM) | 3.36 µg/mL (≈ 5.65 µM) | 4.12 µg/mL (≈ 6.93 µM) | 4.23 µg/mL (≈ 7.12 µM) | 5.34 µg/mL (≈ 8.98 µM) | 7.63 µg/mL (≈ 12.8 µM) | 9.41 µg/mL (≈ 15.8 µM) | 2.14 µg/mL (≈ 3.6 µM)
Fc1ccc(Nc2c(-c3c[nH]c4ccc(Br)cc34)nc3ccc(-c4nnc(-c5ccc(F)cc5)o4)cn23)cc1 | 0.21 µg/mL (≈ 0.36 µM) | 0.35 µg/mL (≈ 0.6 µM) | 0.31 µg/mL (≈ 0.531 µM) | 0.37 µg/mL (≈ 0.634 µM) | 1.97 µg/mL (≈ 3.38 µM) | 2.54 µg/mL (≈ 4.35 µM) | 2.22 µg/mL (≈ 3.81 µM) | 3.13 µg/mL (≈ 5.37 µM) | 4.25 µg/mL (≈ 7.28 µM) | 0.11 µg/mL (≈ 0.189 µM)
Cc1ccc(-c2cnc(-c3ccc4nc(-c5c[nH]c6ccc(Br)cc56)c(Nc5ccc(F)cc5)n4c3)[nH]2)cc1 | 8.28 µg/mL (≈ 14.3 µM) | 6.22 µg/mL (≈ 10.8 µM) | 5.13 µg/mL (≈ 8.88 µM) | 7.32 µg/mL (≈ 12.7 µM) | 1.25 µg/mL (≈ 2.16 µM) | 19.5 µg/mL (≈ 33.8 µM) | 18.4 µg/mL (≈ 31.9 µM) | 16.5 µg/mL (≈ 28.5 µM) | 15.6 µg/mL (≈ 27 µM) | 6.11 µg/mL (≈ 10.6 µM)
Fc1ccc(Nc2c(-c3cnc4ccc(Br)cc4c3)nc3ccc(-c4nc5ccc(F)cc5[nH]4)cn23)cc1 | 1.35 µg/mL (≈ 2.38 µM) | 1.55 µg/mL (≈ 2.73 µM) | 1.46 µg/mL (≈ 2.57 µM) | 1.47 µg/mL (≈ 2.59 µM) | 2.53 µg/mL (≈ 4.46 µM) | 1.11 µg/mL (≈ 1.96 µM) | 1.22 µg/mL (≈ 2.15 µM) | 1.36 µg/mL (≈ 2.4 µM) | 1.21 µg/mL (≈ 2.13 µM) | 1.34 µg/mL (≈ 2.36 µM)
Fc1ccc(Nc2c(-c3cnc4ccc(Br)cc4c3)nc3sc4cc(F)ccc4n23)cc1 | 0.34 µg/mL (≈ 0.67 µM) | 0.51 µg/mL (≈ 1.01 µM) | 0.43 µg/mL (≈ 0.848 µM) | 0.51 µg/mL (≈ 1.01 µM) | 1.12 µg/mL (≈ 2.21 µM) | 1.21 µg/mL (≈ 2.38 µM) | 1.13 µg/mL (≈ 2.23 µM) | 1.3 µg/mL (≈ 2.56 µM) | 1.24 µg/mL (≈ 2.44 µM) | 0.35 µg/mL (≈ 0.69 µM)
Cc1ccc2ncc(-c3nc4sc5cc(F)ccc5n4c3Nc3ccc(F)cc3)cc2c1 | 9.66 µg/mL (≈ 21.8 µM) | 9.57 µg/mL (≈ 21.6 µM) | 8.63 µg/mL (≈ 19.5 µM) | 9.45 µg/mL (≈ 21.4 µM) | 18.6 µg/mL (≈ 42.1 µM) | 12.2 µg/mL (≈ 27.5 µM) | 14.4 µg/mL (≈ 32.6 µM) | 13.4 µg/mL (≈ 30.2 µM) | 18.4 µg/mL (≈ 41.6 µM) | 10.4 µg/mL (≈ 23.5 µM)
OC(Cn1cncn1)(Cn1cncn1)c1ccc(F)cc1F [FLUCONAZOLE] |  |  |  |  |  | 2.11 µg/mL (≈ 6.89 µM) | 4.35 µg/mL (≈ 14.2 µM) | 9.22 µg/mL (≈ 30.1 µM) | 6.57 µg/mL (≈ 21.5 µM) | 
Fc1ccc(Nc2c(-c3cnc4ccc(Br)cc4c3)nc3ccc(-c4ncc(-c5ccc(F)cc5)[nH]4)cn23)cc1 | 1.34 µg/mL (≈ 2.26 µM) | 0.81 µg/mL (≈ 1.36 µM) | 0.63 µg/mL (≈ 1.06 µM) | 1.21 µg/mL (≈ 2.04 µM) | 4.07 µg/mL (≈ 6.86 µM) | 1.05 µg/mL (≈ 1.77 µM) | 1.15 µg/mL (≈ 1.94 µM) | 0.72 µg/mL (≈ 1.21 µM) | 0.84 µg/mL (≈ 1.42 µM) | 1.15 µg/mL (≈ 1.94 µM)
Cc1ccc(-c2nnc(-c3ccc4nc(-c5cnc6ccc(Br)cc6c5)c(Nc5ccc(F)cc5)n4c3)o2)cc1 | 2.57 µg/mL (≈ 4.35 µM) | 1.74 µg/mL (≈ 2.94 µM) | 1.24 µg/mL (≈ 2.1 µM) | 2.32 µg/mL (≈ 3.92 µM) | 3.15 µg/mL (≈ 5.33 µM) | 12.2 µg/mL (≈ 20.7 µM) | 12.2 µg/mL (≈ 20.7 µM) | 11.3 µg/mL (≈ 19.1 µM) | 11.2 µg/mL (≈ 18.9 µM) | 2.43 µg/mL (≈ 4.11 µM)
CC1(C)S[C@@H]2[C@H](NC(=O)[C@H](N)c3ccc(O)cc3)C(=O)N2[C@H]1C(=O)O [AMOXICILLIN] | 14.7 µg/mL (≈ 40.1 µM) | 3.45 µg/mL (≈ 9.44 µM) | 12.9 µg/mL (≈ 35.4 µM) | 1.62 µg/mL (≈ 4.43 µM) | 2.28 µg/mL (≈ 6.24 µM) |  |  |  |  | 15.3 µg/mL (≈ 41.9 µM)
